From PubChem
NPY-Y2 antag – antagonists of human neuropeptide Y receptor Y2; NPY-Y2 expressing cells, antagonist mode; inhibition, % at 2.7 µM; P49146; AID 793; actives 0.99% (n = 140,000);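 also: 0% = vehicle with agonist challenge and 100% = reference antagonist with challenge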
Target sequence (P49146 whole entry, looked up): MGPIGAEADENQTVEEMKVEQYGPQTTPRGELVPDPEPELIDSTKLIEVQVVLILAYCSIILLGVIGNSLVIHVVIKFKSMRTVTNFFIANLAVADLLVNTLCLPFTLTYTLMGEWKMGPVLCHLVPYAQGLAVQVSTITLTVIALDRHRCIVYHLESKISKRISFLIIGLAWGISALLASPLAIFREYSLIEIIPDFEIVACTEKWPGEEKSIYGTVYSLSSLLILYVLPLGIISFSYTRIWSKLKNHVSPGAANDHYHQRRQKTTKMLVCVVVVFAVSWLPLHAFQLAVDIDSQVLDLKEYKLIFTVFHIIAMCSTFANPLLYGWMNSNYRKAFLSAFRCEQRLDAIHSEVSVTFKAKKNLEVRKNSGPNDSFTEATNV
NPY-Y1 antag – antagonists of human neuropeptide Y receptor Y1; P25929; inhibition, % at 3.6 µM; actives 1% (n = 200,000); HEK293-CNG Y1 cells, membrane potential fluorescence; NPY at EC95, then isoproterenol;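 active = inhibition above the campaign mean inhibition of all tested compounds plus 3 SD, cut at about 20% in these data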;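 also: 0% = DMSO wells given NPY plus isoproterenol and 100% = isoproterenol alone without NPY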
Target sequence (P25929 whole entry, looked up): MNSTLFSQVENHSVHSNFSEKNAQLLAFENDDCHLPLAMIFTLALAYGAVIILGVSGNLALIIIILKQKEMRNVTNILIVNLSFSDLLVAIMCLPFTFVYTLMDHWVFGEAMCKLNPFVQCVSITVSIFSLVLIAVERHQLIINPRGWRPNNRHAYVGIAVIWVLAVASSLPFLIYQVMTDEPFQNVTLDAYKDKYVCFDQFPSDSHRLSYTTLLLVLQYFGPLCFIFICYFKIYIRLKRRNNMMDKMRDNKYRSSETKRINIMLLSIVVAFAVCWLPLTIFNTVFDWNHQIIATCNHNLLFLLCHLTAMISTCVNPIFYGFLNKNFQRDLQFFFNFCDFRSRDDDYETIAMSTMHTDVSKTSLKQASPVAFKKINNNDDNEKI
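Assay system: HEK293 Y1/CNG channel cell line; Doses: single compound dose of 3.6 µM, 0.4% DMSO; Timing: dye 3 h, compound 60 min room temperature, stimulation 45 min; Technique: Membrane-potential fluorescent dye readout; Measure: % inhibition of NPY effect.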
NPY-Y2 PAM-ag – human NPY-Y2 potentiation or agonism, primary screen | activation, % at 3.6 µM | cells expressing NPY-Y2, potentiator/agonist read-out | actives 0.45% (n = 220,000) | P49146; in the data active = activation above about 27%;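 also: cells stimulated with NPY near EC25 plus isoproterenol at EC100; 0% = vehicle plus submaximal agonist and 100% = vehicle plus saturating agonist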
NPY-Y1 PAM-ag – potentiates or activates human NPY-Y1 receptor; P25929; NPY-Y1 expressing cells, potentiator/agonist activation; activation, % at 3.6 µM; actives 0.37% (n = 220,000); in the data active = activation above about 33%, passing the limit was not always enough;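 also: cells stimulated with NPY at EC10 then isoproterenol at EC100; 0% = low agonist plus stimulus and 100% = saturating agonist plus stimulus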
NPY-Y1 ant conf – human NPY-Y1 antagonism, confirmation. shares compounds with NPY-Y1 antag. HEK293-CNG NPY-Y1, membrane potential fluorescence, cAMP; NPY challenge against isoproterenol-raised cAMP. inhibition, % at 3.6 µM. actives 21% (n = 1,200); in the data active = inhibition above about 20%;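 also: 0% = vehicle with agonist plus stimulus and 100% = stimulus alone without agonist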
NPY-Y2 antag ct – counter-screen for NPY-Y1 antagonists: human NPY-Y2 antagonism | shares compounds with NPY-Y1 antag | actives 28% (n = 1,200) | inhibition, % at 3.6 µM | HEK293 NPY-Y2 CNG membrane potential fluorescence; cells given NPY, then isoproterenol | AID 1255;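 also: 0% = DMSO with agonist challenge and 100% = reference antagonist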
* hit, by the source's call. A selection: hits, their analogues and other compounds. The true share with any hit is near 1.8%. Rule as the data show it, unless noted: active = inhibition above about 17%; inactive = the rest.

What do the screens show for `COC(=O)c1cc2c(ccn2-c2ccc(F)cc2)n1Cc1cccc(OC)c1`?
NPY-Y2 antag: 6.3; NPY-Y1 antag: 1.5; NPY-Y2 PAM-ag: 17.2; NPY-Y1 PAM-ag: 7.3

Results for CCN(CC)S(=O)(=O)c1cccc(-c2nnc(SCCOc3ccccc3)o2)c1 ?
NPY-Y2 antag: 14.8; NPY-Y1 antag: 23.8*; NPY-Y2 PAM-ag: -19.9; NPY-Y1 PAM-ag: -60.2; NPY-Y1 ant conf: 12.6; NPY-Y2 antag ct: 10.4

What do the screens show for `O=C(c1ccccn1)N(Cc1cccs1)C1(C(=O)NC2CCCCC2)CCCCC1`?
NPY-Y1 antag: 44.0*; NPY-Y2 PAM-ag: -10.7; NPY-Y1 PAM-ag: 7.5; NPY-Y1 ant conf: 15.4; NPY-Y2 antag ct: 7.3

How did CCN(CC)c1ccc(NC(=O)COC(=O)c2cccs2)cc1 do in these assays?
NPY-Y2 antag: 4.9; NPY-Y1 antag: 20.7*; NPY-Y2 PAM-ag: 0.4; NPY-Y1 PAM-ag: 3.4; NPY-Y1 ant conf: -0.8; NPY-Y2 antag ct: 1.6

What do the screens show for `Cc1ccc(C(C(=O)Nc2ccc3c(c2)OCO3)N(C)C(=O)Cc2c[nH]c3ccccc23)cc1` (stereo not given)?
NPY-Y2 antag: 0.8; NPY-Y1 antag: 34.9*; NPY-Y2 PAM-ag: 4.3; NPY-Y1 PAM-ag: 11.7; NPY-Y1 ant conf: -1.0; NPY-Y2 antag ct: -4.5

What do the screens show for `CCC(=O)Nc1ccc(-c2cc3ccccc3oc2=O)cc1`?
NPY-Y1 antag: -0.8; NPY-Y2 PAM-ag: -18.0; NPY-Y1 PAM-ag: 22.8

Results for COc1ccc(NC(=O)O/N=C/c2ccncc2)cc1 ?
NPY-Y1 antag: -2.8; NPY-Y2 PAM-ag: 20.9; NPY-Y1 PAM-ag: 12.7

Results for CCSc1nnc(NC(=O)CCc2ccccc2)s1 ?
NPY-Y2 antag: 3.7; NPY-Y1 antag: -1.1; NPY-Y2 PAM-ag: 16.3; NPY-Y1 PAM-ag: -19.6

How did CC(C)(C)NC(=O)NC(=O)CN1CCN(S(=O)(=O)c2ccc3c(c2)OCCO3)CC1 do in these assays?
NPY-Y2 PAM-ag: -5.7; NPY-Y1 PAM-ag: 13.3

What do the screens show for `COCCCNC(=O)[C@H](CSCc1ccccc1)N1Cc2ccccc2C1=O`?
NPY-Y2 PAM-ag: -15.2; NPY-Y1 PAM-ag: -5.4

Results for COc1ccc(NS(=O)(=O)c2cc([N+](=O)[O-])ccc2N/N=C\c2c(C)[nH]c3ccccc23)cc1 ?
NPY-Y2 antag: 0.9; NPY-Y1 antag: 1.2; NPY-Y2 PAM-ag: -3.9; NPY-Y1 PAM-ag: 12.6

What do the screens show for `COc1ccc(F)cc1C(=O)C1CCCN(Cc2cccn2-c2ccccn2)C1` (stereo not given)?
NPY-Y1 antag: 34.7*; NPY-Y2 PAM-ag: -26.7; NPY-Y1 PAM-ag: -28.8; NPY-Y1 ant conf: 23.2*; NPY-Y2 antag ct: 20.5*

What do the screens show for `COc1ccc(C(=O)N2CCn3c2nc2ccccc23)cc1`?
NPY-Y1 antag: -0.2; NPY-Y2 PAM-ag: -7.4; NPY-Y1 PAM-ag: 15.7

Results for CC(C)(C)NC(=S)NCC1CC1 ?
NPY-Y2 PAM-ag: -19.3; NPY-Y1 PAM-ag: -6.1

What do the screens show for `CC(=O)c1c(OC(=O)c2ccc(C)cc2)c2ccccc2n1C`?
NPY-Y2 antag: 14.5; NPY-Y1 antag: 33.7*; NPY-Y2 PAM-ag: -27.2; NPY-Y1 PAM-ag: -30.1; NPY-Y1 ant conf: 12.7; NPY-Y2 antag ct: 12.8

How did COc1ccc(O[C@H]2C=C[C@@H](c3ccccc3)O[C@@H]2COC(=O)CC/C(C)=N/OC[C@@H](O)COCc2ccco2)cc1 do in these assays?
NPY-Y2 antag: 11.6; NPY-Y1 antag: 7.0; NPY-Y2 PAM-ag: -3.0; NPY-Y1 PAM-ag: -20.8

Results for Cc1cc2ncn(CC3CC3(Cl)Cl)c2cc1C (stereo not given) ?
NPY-Y1 antag: 6.0; NPY-Y2 PAM-ag: -1.3; NPY-Y1 PAM-ag: -3.6

How did O=C(NNc1cccc(Cl)n1)Nc1ccc(F)cc1 do in these assays?
NPY-Y1 antag: 4.2; NPY-Y2 PAM-ag: 7.0; NPY-Y1 PAM-ag: 0.6

How did COc1ccc(/C=N/OC(=O)Nc2ccccc2OC)cc1 do in these assays?
NPY-Y1 antag: 21.9*; NPY-Y2 PAM-ag: -15.5; NPY-Y1 PAM-ag: -17.3; NPY-Y1 ant conf: 5.7; NPY-Y2 antag ct: 11.9

What do the screens show for `CCN(CC)S(=O)(=O)c1cccc(-c2nnc(SCC(=O)c3cc(C)n(C)c3C)o2)c1`?
NPY-Y2 antag: 2.3; NPY-Y1 antag: -0.8; NPY-Y2 PAM-ag: 11.9; NPY-Y1 PAM-ag: -11.9

Results for O=C(O)C1CCC(Cn2c(SCc3cc(=O)n4cc(Br)ccc4n3)nc3ccsc3c2=O)CC1 (stereo not given) ?
NPY-Y1 antag: 26.0*; NPY-Y2 PAM-ag: -37.3; NPY-Y1 PAM-ag: -26.0; NPY-Y1 ant conf: 80.5*; NPY-Y2 antag ct: 87.2*

How did COc1ccc([N+](=O)[O-])cc1N(CC(O)CN(CC(C)C)CC(C)C)S(=O)(=O)c1ccccc1 (stereo not given) do in these assays?
NPY-Y2 antag: 16.7; NPY-Y1 antag: 68.8*; NPY-Y2 PAM-ag: -13.4; NPY-Y1 PAM-ag: -22.2; NPY-Y1 ant conf: 30.2*; NPY-Y2 antag ct: 13.6

How did COc1ccc(C(=O)C2CCCN(Cc3cccn3-c3ccccn3)C2)c(OC)c1 (stereo not given) do in these assays?
NPY-Y1 antag: 27.1*; NPY-Y2 PAM-ag: -35.9; NPY-Y1 PAM-ag: -28.3; NPY-Y1 ant conf: 20.6*; NPY-Y2 antag ct: 17.6*

Results for COc1ccccc1OC(=O)c1cc(Cl)nc2ccccc12 ?
NPY-Y2 antag: 0.3; NPY-Y1 antag: 20.6*; NPY-Y2 PAM-ag: 3.1; NPY-Y1 PAM-ag: -1.9; NPY-Y1 ant conf: 13.5; NPY-Y2 antag ct: 17.1*

Results for COc1ccc([N+](=O)[O-])c(OC)c1C(=O)NC(=O)Nc1c(F)cc(F)cc1F ?
NPY-Y2 PAM-ag: 3.2; NPY-Y1 PAM-ag: -11.0

What do the screens show for `CN(CCOC(=O)c1cccc(F)c1)Cc1ccccc1`?
NPY-Y2 antag: 3.0; NPY-Y1 antag: 25.5*; NPY-Y2 PAM-ag: -2.1; NPY-Y1 PAM-ag: -2.0; NPY-Y1 ant conf: 0.9; NPY-Y2 antag ct: 3.5

What do the screens show for `Cc1[nH]nc(SCC(=O)NCc2ccc(Cl)cc2)c1[N+](=O)[O-]`?
NPY-Y2 antag: 1.1; NPY-Y1 antag: 1.7; NPY-Y2 PAM-ag: 12.4; NPY-Y1 PAM-ag: -0.6

Results for COc1ccc(N2CCN(c3oc(Cc4ccccc4)nc3C#N)CC2)cc1 ?
NPY-Y2 antag: 16.3; NPY-Y1 antag: 15.5; NPY-Y2 PAM-ag: -10.8; NPY-Y1 PAM-ag: -11.1

Results for CCN(CC)C(=O)Cn1cnc2sc(C(=O)N3CCN(Cc4ccc5c(c4)OCO5)CC3)c(C)c2c1=O ?
NPY-Y1 antag: 5.0; NPY-Y2 PAM-ag: -0.6; NPY-Y1 PAM-ag: -3.1

How did O=C(Oc1ccccc1)c1cccnc1Oc1ccccc1 do in these assays?
NPY-Y2 PAM-ag: -19.6; NPY-Y1 PAM-ag: -26.3

What do the screens show for `Cc1ccc(NC(=S)NCCN(C2CCCCC2)C2CCCC2)cc1C`?
NPY-Y1 antag: 27.5*; NPY-Y2 PAM-ag: -1.9; NPY-Y1 PAM-ag: -12.3; NPY-Y1 ant conf: 8.1; NPY-Y2 antag ct: 12.7

What do the screens show for `COc1ccc(C(=O)n2c(-c3ccco3)nc3ccccc32)cc1`?
NPY-Y2 antag: 6.6; NPY-Y1 antag: 22.6*; NPY-Y2 PAM-ag: -16.7; NPY-Y1 PAM-ag: -30.1; NPY-Y1 ant conf: 8.5; NPY-Y2 antag ct: 13.9
